The record followed here is ChEMBL document CHEMBL4311983, “Development of chalcone-O-alkylamine derivatives as multifunctional agents against Alzheimer's disease” (Eur J Med Chem, 2019).

Each structure is given as a SMILES string.

Data set [1] addresses T1, Cholinesterase (Homo sapiens, UniProt P06276). As to the kind of experiment: Inhibition of BuChE (unknown origin).
Data set [2] can be described thus: Disaggregation of Cu2+ induced preformed fibrils of amyloid beta (1 to 42) at 25 uM preincubated with Cu2+ for 24 hrs followed by compound addition and measured after 24 hrs by thioflavin-T based fluorescence assay relative to control. Summed up: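 Aβ1-42 and Cu2+ (each 25 μM final) in 20 mM HEPES pH 6.6, 150 mM NaCl, preincubated 24 h at 37 °C; compound (25 μM final) added, another 24 h at 37 °C under film; 5 μM ThT in glycine-NaOH added; ex 446/em 490 nm; triplicate.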

Data set [3] is described as follows: Inhibition of Cu2+-induced amyloid beta (1 to 42 residues) aggregation at 25 uM after 24 hrs by thioflavin T-based fluorescence assay relative to control. In outline: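 Aβ1-42 (25 μM final) with Cu2+ (25 μM final) in 20 mM HEPES pH 6.6, 150 NaCl, ± compound 25 μM final, 37 °C for 24 h; 5 μM ThT in 50 mM glycine-NaOH pH 8.50 added; ex 446/em 490 nm; triplicate.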

The target of data set [4] is T1, Cholinesterase. As to the kind of experiment: Inhibition of human BuChE using butyrylthiocholine iodide as substrate incubated for 15 mins by Ellman's method. Summed up:
(§1)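 Modified Ellman assay in phosphate buffer pH 8.0, with enzyme at 0.05 U/mL final: eel AChE, equine serum BuChE or human serum BuChE. Test compound was added at several concentrations, and blanks lacked enzyme.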

The target in data set [5] is Acetylcholinesterase (Homo sapiens, UniProt P22303). As to the kind of experiment: Inhibition of human AChE using acetylthiocholine iodide as substrate after 15 mins by Ellman's method. A general note: Ellman's reagent forms a yellow product with free thiols.
The target of data set [6] is T2, Amine oxidase [flavin-containing] A (Homo sapiens, UniProt P21397).
T2 sequence (P21397 whole entry): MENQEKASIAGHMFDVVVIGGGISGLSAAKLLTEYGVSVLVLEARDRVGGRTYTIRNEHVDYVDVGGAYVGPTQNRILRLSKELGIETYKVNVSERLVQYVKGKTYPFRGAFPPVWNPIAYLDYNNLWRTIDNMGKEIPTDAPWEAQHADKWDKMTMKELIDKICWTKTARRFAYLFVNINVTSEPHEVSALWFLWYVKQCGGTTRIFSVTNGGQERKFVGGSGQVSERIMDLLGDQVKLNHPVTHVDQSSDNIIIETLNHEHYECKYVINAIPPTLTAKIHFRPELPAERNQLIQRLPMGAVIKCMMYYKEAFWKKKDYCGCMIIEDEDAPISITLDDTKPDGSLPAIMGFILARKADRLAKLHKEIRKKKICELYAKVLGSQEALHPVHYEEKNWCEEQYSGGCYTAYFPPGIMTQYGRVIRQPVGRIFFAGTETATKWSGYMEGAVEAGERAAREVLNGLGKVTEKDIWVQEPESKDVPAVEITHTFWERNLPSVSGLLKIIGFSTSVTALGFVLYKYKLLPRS
Nature of the data set: Inhibition of recombinant human MAO-A expressed in baculovirus infected BTI insect cells at 10 uM using kynuramine as substrate after 30 mins by fluorescence based assay relative to control. Particulars: 0.5 h.

Data set [7] deals with T3, Amine oxidase [flavin-containing] B (Homo sapiens, UniProt P27338).
T3 sequence (P27338 whole entry): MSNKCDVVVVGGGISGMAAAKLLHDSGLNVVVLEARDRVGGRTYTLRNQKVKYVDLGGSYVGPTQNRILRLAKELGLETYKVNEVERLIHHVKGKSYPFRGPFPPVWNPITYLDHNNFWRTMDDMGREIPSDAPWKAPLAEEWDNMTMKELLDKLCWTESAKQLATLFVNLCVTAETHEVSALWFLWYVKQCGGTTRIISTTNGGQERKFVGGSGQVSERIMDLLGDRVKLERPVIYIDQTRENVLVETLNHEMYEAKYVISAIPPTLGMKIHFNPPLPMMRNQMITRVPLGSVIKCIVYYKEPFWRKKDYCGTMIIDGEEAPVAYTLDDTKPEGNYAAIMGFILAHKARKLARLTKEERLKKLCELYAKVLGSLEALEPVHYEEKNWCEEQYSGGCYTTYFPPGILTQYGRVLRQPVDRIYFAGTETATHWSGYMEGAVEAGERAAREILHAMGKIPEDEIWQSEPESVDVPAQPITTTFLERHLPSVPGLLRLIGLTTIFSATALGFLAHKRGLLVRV
Nature of the data set: biochemical. It counts as cell-based.

Data set [8] in a line: Selectivity index, ratio of IC50 for equine BuChE to IC50 for electric eel AChE. In outline:
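Ratio of Ellman-assay IC50 values, BuChE over AChE. Enzymes were equine serum BuChE and electric eel AChE, each at 0.05 U/mL final in pH 8.0 phosphate buffer. Each IC50 is the mean of three independent experiments run in triplicate.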

For data set [9], the target named is Cholinesterase (Equus caballus, UniProt P81908). As to the kind of experiment: Inhibition of equine butyrylcholinesterase using butyrylthiocholine iodide as substrate incubated for 15 mins by Ellman's method. In outline: as §1
The target in data set [10] is T4, Acetylcholinesterase (Electrophorus electricus, UniProt O42275). It counts as single protein.
In data set [11] the target is Amyloid-beta precursor protein (Homo sapiens) (UniProt P05067). Nature of the data set: Inhibition of HFIP-pretreated amyloid beta (1 to 42 residues) (unknown origin) self aggregation at 25 uM after 24 hrs by ThT-based fluorescence method relative to control. In outline:
(§2)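 HFIP-treated Aβ1-42, dried, redissolved in DMSO; 25 μM final peptide incubated with 25 μM compound in 50 mM phosphate buffer pH 7.40, 37 °C, 24 h; 5 μM ThT in 50 mM glycine-NaOH pH 8.0 added; fluorescence ex 446/em 490 nm.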

Data set [12] can be described thus: Antioxidant activity assessed as trolox equivalent of AAPH-induced radical scavenging activity preincubated for 15 mins followed by AAPH addition measured every minute for 120 mins by ORAC fluorescein assay. The class given is functional. Summed up: (§3)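 ORAC-FL in 75 mM phosphate buffer pH 7.40; fluorescein 150 nM final plus test antioxidant; Trolox standard at 1-8 μM final; values as Trolox equivalents.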

The target in data set [13] is T3, Amine oxidase [flavin-containing] B. Nature of the data set: Inhibition of MAO-B (unknown origin).
For data set [14], the target named is Amyloid-beta precursor protein (Homo sapiens) (UniProt P05067). As to the kind of experiment: Inhibition of self-induced amyloid beta ( 1 to 42 residues) (unknown origin) aggregation relative to control. The conditions noted are these: concentration not given here. In outline:
as §2

Data set [15] concerns the target T4, Acetylcholinesterase. As to the kind of experiment: Inhibition of Electric eel AChE. In outline:
as §1

Data set [16] can be described thus: Antioxidant activity assessed as AAPH scavenging activity by ORAC fluorescein assay. The class given is functional. In outline: as §3
In data set [17] the target is T3, Amine oxidase [flavin-containing] B. As to the kind of experiment: Inhibition of MAO-B (unknown origin) relative to control.

T4 sequence (O42275 whole entry, the tested form may be a part): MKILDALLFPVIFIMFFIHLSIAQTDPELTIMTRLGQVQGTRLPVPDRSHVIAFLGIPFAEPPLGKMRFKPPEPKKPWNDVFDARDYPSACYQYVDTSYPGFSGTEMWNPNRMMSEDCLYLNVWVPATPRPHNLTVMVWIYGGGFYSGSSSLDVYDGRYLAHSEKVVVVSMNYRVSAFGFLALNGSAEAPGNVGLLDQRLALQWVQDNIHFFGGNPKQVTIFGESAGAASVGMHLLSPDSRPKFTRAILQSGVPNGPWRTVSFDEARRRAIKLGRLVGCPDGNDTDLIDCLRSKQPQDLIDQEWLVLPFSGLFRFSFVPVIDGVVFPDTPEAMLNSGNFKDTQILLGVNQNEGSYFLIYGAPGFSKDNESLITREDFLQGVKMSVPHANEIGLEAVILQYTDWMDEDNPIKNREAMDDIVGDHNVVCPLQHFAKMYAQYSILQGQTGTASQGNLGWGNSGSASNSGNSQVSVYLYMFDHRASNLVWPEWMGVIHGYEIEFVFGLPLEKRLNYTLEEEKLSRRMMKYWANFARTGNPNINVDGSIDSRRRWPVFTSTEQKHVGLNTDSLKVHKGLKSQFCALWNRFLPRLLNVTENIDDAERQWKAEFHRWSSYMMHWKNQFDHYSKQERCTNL
Sequence of Cholinesterase (Equus caballus, UniProt P81908) (P81908 whole entry): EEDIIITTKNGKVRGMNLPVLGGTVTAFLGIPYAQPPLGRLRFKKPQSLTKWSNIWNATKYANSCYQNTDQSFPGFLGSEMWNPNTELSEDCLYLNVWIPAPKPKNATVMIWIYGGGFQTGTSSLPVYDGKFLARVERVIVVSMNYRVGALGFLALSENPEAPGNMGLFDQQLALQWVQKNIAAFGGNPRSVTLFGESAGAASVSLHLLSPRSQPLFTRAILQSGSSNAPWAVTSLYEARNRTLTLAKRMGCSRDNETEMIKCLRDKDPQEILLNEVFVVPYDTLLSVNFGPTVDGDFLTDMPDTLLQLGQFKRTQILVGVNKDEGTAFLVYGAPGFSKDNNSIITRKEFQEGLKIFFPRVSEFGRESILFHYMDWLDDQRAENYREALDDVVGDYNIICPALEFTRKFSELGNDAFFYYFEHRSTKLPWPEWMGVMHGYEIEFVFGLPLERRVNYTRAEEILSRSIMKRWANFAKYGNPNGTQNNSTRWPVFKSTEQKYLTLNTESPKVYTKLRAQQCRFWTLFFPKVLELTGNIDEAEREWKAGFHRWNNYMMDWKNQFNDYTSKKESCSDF
Sequence of Amyloid-beta precursor protein (Homo sapiens) (P05067 whole entry, the tested form may be a part): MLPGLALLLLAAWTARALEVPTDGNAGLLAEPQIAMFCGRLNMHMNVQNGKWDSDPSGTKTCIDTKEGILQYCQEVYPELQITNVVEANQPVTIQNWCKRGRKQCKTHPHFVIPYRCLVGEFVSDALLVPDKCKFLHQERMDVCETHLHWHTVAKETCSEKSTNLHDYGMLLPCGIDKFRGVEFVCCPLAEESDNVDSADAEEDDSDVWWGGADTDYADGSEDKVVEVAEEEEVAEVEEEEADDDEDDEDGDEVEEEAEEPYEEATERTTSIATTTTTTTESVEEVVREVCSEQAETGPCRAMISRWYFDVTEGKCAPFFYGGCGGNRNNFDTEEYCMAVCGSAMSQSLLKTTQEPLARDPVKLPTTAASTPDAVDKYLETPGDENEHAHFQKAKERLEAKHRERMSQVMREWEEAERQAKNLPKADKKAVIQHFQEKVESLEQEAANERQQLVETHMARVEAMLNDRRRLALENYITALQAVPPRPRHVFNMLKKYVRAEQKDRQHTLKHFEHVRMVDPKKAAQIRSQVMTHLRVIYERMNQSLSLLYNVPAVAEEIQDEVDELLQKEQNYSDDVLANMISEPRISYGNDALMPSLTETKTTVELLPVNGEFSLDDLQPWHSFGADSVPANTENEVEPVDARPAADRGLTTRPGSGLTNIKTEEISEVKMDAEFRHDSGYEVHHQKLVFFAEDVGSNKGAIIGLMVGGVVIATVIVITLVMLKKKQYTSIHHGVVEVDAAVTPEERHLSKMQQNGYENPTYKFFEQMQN
T1 sequence (P06276 whole entry): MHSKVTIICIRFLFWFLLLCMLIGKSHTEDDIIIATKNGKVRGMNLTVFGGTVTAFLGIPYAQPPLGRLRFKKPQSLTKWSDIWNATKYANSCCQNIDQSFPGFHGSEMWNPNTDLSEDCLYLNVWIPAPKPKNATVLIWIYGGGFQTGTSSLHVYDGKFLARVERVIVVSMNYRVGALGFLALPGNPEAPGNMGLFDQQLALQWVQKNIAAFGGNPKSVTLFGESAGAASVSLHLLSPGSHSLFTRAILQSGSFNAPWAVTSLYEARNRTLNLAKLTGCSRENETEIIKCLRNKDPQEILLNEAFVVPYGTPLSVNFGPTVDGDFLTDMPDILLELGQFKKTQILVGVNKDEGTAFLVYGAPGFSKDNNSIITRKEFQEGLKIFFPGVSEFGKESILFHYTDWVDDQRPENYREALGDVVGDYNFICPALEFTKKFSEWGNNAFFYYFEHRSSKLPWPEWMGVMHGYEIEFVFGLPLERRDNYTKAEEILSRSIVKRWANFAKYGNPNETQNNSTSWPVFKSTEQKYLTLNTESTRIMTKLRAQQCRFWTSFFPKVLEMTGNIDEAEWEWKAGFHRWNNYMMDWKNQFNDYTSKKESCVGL
Sequence of Acetylcholinesterase (Homo sapiens, UniProt P22303) (P22303 whole entry): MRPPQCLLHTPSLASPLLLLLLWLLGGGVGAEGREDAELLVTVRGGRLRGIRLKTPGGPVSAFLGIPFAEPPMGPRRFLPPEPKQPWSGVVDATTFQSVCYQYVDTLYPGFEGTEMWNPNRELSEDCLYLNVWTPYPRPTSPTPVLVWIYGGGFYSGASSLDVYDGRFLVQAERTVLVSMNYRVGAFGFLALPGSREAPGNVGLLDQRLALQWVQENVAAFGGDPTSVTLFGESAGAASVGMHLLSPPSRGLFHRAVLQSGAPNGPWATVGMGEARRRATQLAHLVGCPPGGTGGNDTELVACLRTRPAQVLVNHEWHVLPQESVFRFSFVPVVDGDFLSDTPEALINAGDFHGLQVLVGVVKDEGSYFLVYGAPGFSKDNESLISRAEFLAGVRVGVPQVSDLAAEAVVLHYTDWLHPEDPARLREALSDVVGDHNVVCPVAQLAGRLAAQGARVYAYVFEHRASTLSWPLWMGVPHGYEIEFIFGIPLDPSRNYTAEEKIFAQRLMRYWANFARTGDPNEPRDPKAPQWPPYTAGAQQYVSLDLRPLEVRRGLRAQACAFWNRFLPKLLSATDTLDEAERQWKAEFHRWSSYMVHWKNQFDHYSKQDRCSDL

A word on the IC50: it is the concentration that gives 50% inhibition. Consider `CCN(C)C(=O)Oc1cccc(/C=C/C(=O)c2ccccc2O)c1`, for which the concentration for half-maximal inhibition (IC50) against Cholinesterase [1] amounted to 3.1 µM.

What is called inhibition is the percentage by which the read-out fell short of the control. `COc1cc(/C=C/C(=O)CC(=O)/C=C/c2ccc(O)c(OC)c2)ccc1O` came in with an Activity in data set [2] of 56.5%. The inhibition in data set [3] was 76.5%.

Regarding `O=C(/C=C/c1ccccc1)c1ccc(OCCCCCCN2CCCC2)cc1O`, the IC50 was determined as 15.8 µM on Cholinesterase [4]; 3.2 µM on Acetylcholinesterase [5]; 12.7 µM in [7]; 12.3 µM at Cholinesterase [9]; 4.2 µM against Acetylcholinesterase [10]. In addition, the inhibition at 10 µM in data set [6] amounted to 9.5%. In data set [8], the Ratio IC50 stood at 2.9.

With `CCN(CC)CCCCCCOc1ccc(/C=C/C(=O)c2ccc(OCCCCCCN(CC)CC)cc2O)cc1`, the results for the inhibition in data set [3] and in data set [11] were 84.2% and 63.7%, respectively. In addition, in [12], the Activity worked out at 1.1 Trolox eq. The inhibition at 10 µM in [6] came out at 8.7%. Also, the IC50 was 1.6 µM in data set [7], 4.2 µM on Cholinesterase [9] and 3.7 µM at Acetylcholinesterase [10]. Further, in data set [8], the Ratio IC50 came out at 1.1.

In the case of `CCN(CC)Cc1ccc(/C=C/C(=O)c2ccc(OC)c(OC)c2)cc1O`, the concentration for half-maximal inhibition (IC50) in data set [13] is 1.21 µM; against Acetylcholinesterase [15], 0.44 µM. This compound had an inhibition in data set [14] of 55%.

With `O=C(/C=C/c1ccc(OCCCCCCN2CCCC2)cc1)c1ccccc1O`, the inhibition at 10 µM in data set [6] was 15.6%. Moreover, the IC50 was found to be 18.5 µM in data set [7], 50.2 µM at Cholinesterase [9] and 8.9 µM against Acetylcholinesterase [10]. In data set [8], the Ratio IC50 turned out to be 5.6.

As for `CCN(CC)c1ccc(/C=C/C(=O)c2cc(-c3ccc(C(C)C(=O)OC)cc3F)ccc2O)cc1` (stereo not drawn), the Activity in [16] was 3.3 Trolox eq. For the same compound, the “inhibition (INH)” value in [17] came out at 75.5%.
